Converted amounts (≈) assume the structure as drawn. Each block holds one compound with its values, some of them ahead of it.
Key:
[1] = system: Pseudomonas aeruginosa; experiment: Antimicrobial activity against Pseudomonas aeruginosa PAO1 harboring deltaampD::lox deltaampDh2::lox delta ampDh3::lox after 18 hrs by Etest; assay type: functional; settings: PAO1, 18 h
Procedure, shortened: (§1)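 Etest strips on Mueller-Hinton agar plates, run per the manufacturer's recommendations; MICs determined in triplicate.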

[2] = system: Pseudomonas aeruginosa; experiment: Antimicrobial activity against Pseudomonas aeruginosa PAO1 harboring deltaampD::lox deltaampDh2::lox deltaampDh3::lox deltanagZ::Gm after 18 hrs by Etest; assay type: functional; settings: PAO1, 18 h; procedure, shortened: as §1
[3] = system: Pseudomonas aeruginosa; experiment: Antimicrobial activity against Pseudomonas aeruginosa PAO1 after 18 hrs by Etest; assay type: functional; settings: PAO1, 18 h
Procedure, shortened: (§2)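 Strains are P. aeruginosa PAO1 and its insertional nagZ-inactivated derivative. MICs were read from Etest strips on Mueller-Hinton agar, following the manufacturer's recommendations. Each determination was done in triplicate.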

[4] = system: Pseudomonas aeruginosa; experiment: Antimicrobial activity against nagZ gene-deficient Pseudomonas aeruginosa PAO1 after 18 hrs by Etest; assay type: functional; settings: PAO1, 18 h; procedure, shortened: as §2
[5] = system: Pseudomonas aeruginosa; experiment: Antimicrobial activity against Pseudomonas aeruginosa PAO1 after 18 hrs by broth microdilution method; assay type: functional; settings: PAO1, 18 h
Procedure, shortened: (§3)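 CLSI broth microdilution in cation-adjusted Mueller-Hinton medium with serial β-lactam dilutions. Each well holds 200 μl broth inoculated with ~10⁴ cells from starter cultures at OD600 ~0.5. Plates shaken at 37°C for 18 h. The MIC is read as the lowest antibiotic concentration showing no growth. Triplicate determinations.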

[6] = system: Pseudomonas aeruginosa; experiment: Antimicrobial activity against ampD gene-deficient Pseudomonas aeruginosa PAO1 after 18 hrs by broth microdilution method in absence of EtBuPUG; settings: PAO1, 18 h
[7] = system: Pseudomonas aeruginosa; experiment: Antimicrobial activity against ampDDh2 and ampDh3 gene-deficient Pseudomonas aeruginosa PAO1 after 18 hrs by broth microdilution method in presence of 0.5 mM nagZ inhibitor EtBuPUG; assay type: functional; settings: PAO1, 18 h
Procedure, shortened: (§4)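 Wells are then inoculated with 100 μl culture and incubated 18 h at 37°C. The MIC is the lowest concentration with no growth. Triplicate determinations.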

[8] = system: Pseudomonas aeruginosa; experiment: Antimicrobial activity against ampD gene-deficient Pseudomonas aeruginosa PAO1 after 18 hrs by broth microdilution method in presence of 0.5 mM nagZ inhibitor EtBuPUG; assay type: functional; settings: PAO1, 18 h; procedure, shortened: as §4
[9] = system: Pseudomonas aeruginosa; experiment: Antimicrobial activity against Pseudomonas aeruginosa PAO1 after 18 hrs by using 30 ug/disk by agar diffusion method in presence of 0.5 mM nagZ inhibitor EtBuPUG; assay type: functional
Procedure, shortened: (§5)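 Cultures grown in Mueller-Hinton broth at 37°C to OD600 ~0.5, pelleted, resuspended in 2 ml broth and streaked on Mueller-Hinton agar. […] Inhibition zone diameter measured after overnight incubation at 37°C. Triplicate determinations.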

[10] = system: Pseudomonas aeruginosa; experiment: Antimicrobial activity against ampDh2 gene-deficient Pseudomonas aeruginosa PAO1 after 18 hrs by broth microdilution method in absence of EtBuPUG; settings: PAO1, 18 h
[11] = system: Pseudomonas aeruginosa; experiment: Antimicrobial activity against ampDh3 gene-deficient Pseudomonas aeruginosa PAO1 after 18 hrs by broth microdilution method in presence of 0.5 mM nagZ inhibitor EtBuPUG; assay type: functional; settings: PAO1, 18 h; procedure, shortened: as §4
[12] = system: Pseudomonas aeruginosa; experiment: Antimicrobial activity against nagZ gene-deficient Pseudomonas aeruginosa PAO1 after 18 hrs by broth microdilution method; assay type: functional; settings: PAO1, 18 h; procedure, shortened: as §3
[13] = system: Pseudomonas aeruginosa; experiment: Antimicrobial activity against ampDh2 gene-deficient Pseudomonas aeruginosa PAO1 after 18 hrs by broth microdilution method in presence of 0.5 mM nagZ inhibitor EtBuPUG; assay type: functional; settings: PAO1, 18 h; procedure, shortened: as §4
[14] = system: Pseudomonas aeruginosa; experiment: Antimicrobial activity against ampDDh2 gene-deficient Pseudomonas aeruginosa PAO1 after 18 hrs by broth microdilution method in presence; assay type: functional; settings: PAO1, 18 h; procedure, shortened: as §4
[15] = system: Pseudomonas aeruginosa; experiment: Antimicrobial activity against ampDh3 gene-deficient Pseudomonas aeruginosa PAO1 after 18 hrs by broth microdilution method in presence; assay type: functional; settings: PAO1, 18 h; procedure, shortened: as §4
[16] = system: Pseudomonas aeruginosa; experiment: Antimicrobial activity against ampDh2 and ampDh3 gene-deficient Pseudomonas aeruginosa PAO1 after 18 hrs by broth microdilution method in presence of 0.5 mM nagZ inhibitor EtBuPUG; assay type: functional; settings: PAO1, 18 h; procedure, shortened: as §4
[17] = system: Pseudomonas aeruginosa; experiment: Antimicrobial activity against ampDDh3 gene-deficient Pseudomonas aeruginosa PAO1 after 18 hrs by broth microdilution method in presence; assay type: functional; settings: PAO1, 18 h; procedure, shortened: as §4
[18] = system: Pseudomonas aeruginosa; experiment: Antimicrobial activity against Pseudomonas aeruginosa PAO1 harboring deltaampD::lox deltaampDh2::lox delta ampDh3::lox and plasmid pUCP27 after 18 hrs by Etest; assay type: functional; settings: PAO1, 18 h
Procedure, shortened: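 Etest strips on Mueller-Hinton agar supplemented with 75 μg/ml tetracycline to maintain the vector or complementation plasmid, run per the manufacturer's recommendations; triplicate determinations.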

[19] = system: Pseudomonas aeruginosa; experiment: Antimicrobial activity against ampDh2 and ampDh3 gene-deficient Pseudomonas aeruginosa PAO1 after 18 hrs by broth microdilution method; assay type: functional; settings: PAO1, 18 h; procedure, shortened: as §4
[20] = system: Pseudomonas aeruginosa; experiment: Antimicrobial activity against ampDh2 gene-deficient Pseudomonas aeruginosa PAO1 using 30 ug/disk by agar diffusion method in presence of 0.5 mM nagZ inhibitor EtBuPUG; assay type: functional; procedure, shortened: as §5
[21] = system: Pseudomonas aeruginosa; experiment: Antimicrobial activity against ampDDh2 and ampDh3 gene-deficient Pseudomonas aeruginosa PAO1 after 18 hrs using […] by agar diffusion method; assay type: functional; procedure, shortened: as §5
[22] = system: Pseudomonas aeruginosa; experiment: Antimicrobial activity against ampDDh3 gene-deficient Pseudomonas aeruginosa PAO1 after 18 hrs by broth microdilution method in presence of 0.5 mM nagZ inhibitor EtBuPUG; assay type: functional; settings: PAO1, 18 h; procedure, shortened: as §4
[23] = system: Pseudomonas aeruginosa; experiment: Antimicrobial activity against ampDDh2 gene-deficient Pseudomonas aeruginosa PAO1 after 18 hrs by broth microdilution method in presence of 0.5 mM nagZ inhibitor EtBuPUG; assay type: functional; settings: PAO1, 18 h; procedure, shortened: as §4
[24] = system: Pseudomonas aeruginosa; experiment: Antimicrobial activity against Pseudomonas aeruginosa PAO1 after 18 hrs by broth microdilution method in presence of 0.5 mM nagZ inhibitor EtBuPUG; assay type: functional; settings: PAO1, 18 h; procedure, shortened: as §4
[25] = biological target: Beta-hexosaminidase (Pseudomonas aeruginosa (strain ATCC 15692 / PAO1 / 1C / PRS 101 / LMG12228), UniProt Q9HZK0); experiment: Inhibition of Pseudomonas aeruginosa PAO1 nagZ gene after 1.5 hrs by fluorescence spectrophotometry
Beta-hexosaminidase, sequence (Q9HZK0 whole entry): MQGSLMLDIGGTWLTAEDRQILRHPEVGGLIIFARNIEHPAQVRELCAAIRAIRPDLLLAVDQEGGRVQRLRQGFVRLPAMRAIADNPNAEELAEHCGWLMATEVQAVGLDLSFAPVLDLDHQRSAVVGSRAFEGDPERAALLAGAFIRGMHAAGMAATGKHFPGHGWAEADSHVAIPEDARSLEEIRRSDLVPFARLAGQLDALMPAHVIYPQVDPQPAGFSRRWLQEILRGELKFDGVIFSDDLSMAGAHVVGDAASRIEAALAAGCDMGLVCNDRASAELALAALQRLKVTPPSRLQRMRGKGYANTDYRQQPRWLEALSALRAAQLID
Procedure, shortened: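 Cultures in Mueller-Hinton broth were grown at 37°C to OD600 ~0.5, diluted to 0.25 and grown 1.5 h more. Cells were PBS-washed and sonicated. Lysate protein (15 μg) was incubated with 2 mM 4-MUGlcNAc in PBS pH 7.4 at 37°C for 1–8 h, then quenched with glycine-NaOH pH 10.7. 4-MU fluorescence was read at ex 360/em 450 nm, in triplicate, with heat-denatured lysate controls.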

[26] = system: Pseudomonas aeruginosa; experiment: Antimicrobial activity against Pseudomonas aeruginosa PAO1 harboring deltaampD::lox deltaampDh2::lox delta ampDh3::lox after 18 hrs by broth microdilution method; assay type: functional; settings: PAO1, 18 h; procedure, shortened: as §3
[27] = system: Pseudomonas aeruginosa; experiment: Antimicrobial activity against Pseudomonas aeruginosa PAO1 harboring deltaampD::lox deltaampDh2::lox deltaampDh3::lox after 18 hrs by broth microdilution method; assay type: functional; settings: PAO1, 18 h; procedure, shortened: as §3

SMILES: C[C@@H](O)[C@H]1C(=O)N2C(C(=O)O)=C(SCCNC=N)C[C@H]12 [IMIPENEM ANHYDROUS]
MIC [1]: 1.5 µg/mL (≈ 5.01 µM) | MIC [2]: 1.5 µg/mL (≈ 5.01 µM) | MIC [3]: 3 µg/mL (≈ 10 µM) | MIC [4]: 2 µg/mL (≈ 6.68 µM)

SMILES: C[C@H]1[C@H](NC(=O)/C(=N\OC(C)(C)C(=O)O)c2csc(N)n2)C(=O)N1S(=O)(=O)O [AZTREONAM]
MIC [5]: 1 µg/mL (≈ 2.3 µM) | MIC [6]: 6 µg/mL (≈ 13.8 µM) | MIC [7]: 12 µg/mL | MIC [8]: 3 µg/mL | inhibition zone (IZ) [9]: 15.1 mm | MIC [10]: 1 µg/mL (≈ 2.3 µM) | MIC [2]: 4 µg/mL (≈ 9.19 µM) | MIC [11]: 0.75 µg/mL | MIC [12]: 0.25 µg/mL (≈ 0.574 µM) | MIC [13]: 0.25 µg/mL | MIC [14]: 16 µg/mL (≈ 36.7 µM) | MIC [15]: 1.5 µg/mL (≈ 3.44 µM) | MIC [16]: 0.25 µg/mL | MIC [17]: 16 µg/mL (≈ 36.7 µM) | MIC [18]: 6 µg/mL (≈ 13.8 µM) | MIC [19]: 0.5 µg/mL (≈ 1.15 µM) | inhibition zone (IZ) [20]: 14 mm | inhibition zone (IZ) [21]: 10.7 mm | MIC [22]: 8 µg/mL | MIC [23]: 8 µg/mL | MIC [24]: 0.25 µg/mL

Ki [25]: 3.5 µM
SMILES: CCC(CC)C(=O)N[C@H]1/C(=N/OC(=O)Nc2ccccc2)O[C@H](CO)[C@@H](O)[C@@H]1O

SMILES: O=C(O)c1cn(C2CC2)c2cc(N3CCNCC3)c(F)cc2c1=O [CIPROFLOXACIN]
MIC [5]: 0.2 µg/mL (≈ 0.604 µM) | MIC [26]: 0.2 µg/mL (≈ 0.604 µM) | MIC [12]: 0.2 µg/mL (≈ 0.604 µM) | MIC [27]: 0.2 µg/mL (≈ 0.604 µM)

— ChEMBL document CHEMBL1649427, “Inactivation of the glycoside hydrolase NagZ attenuates antipseudomonal beta-lactam resistance in Pseudomonas aeruginosa” (Antimicrob Agents Chemother, 2009)
